Values after ≈ are worked out from the molar mass of the structure shown. Active and inactive are the calls of the source. The rule behind the calls is not given here.
How the values were obtained:
U-937 [1] = assay: Anti-inflammatory activity in human U937 cells assessed as inhibition of LPS-induced IL6 production at 10 uM pre-incubated for 1 hr before LPS stimulation for 24 hrs by ELISA method; format: functional
How it was run: (§1)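 Human U937 cells grown in RPMI1640 with 10% FBS at 37 °C, 5% CO2. Differentiated with PMA 30 ng/ml for 24 h. Test compounds added for 1 h, then LPS 1 µg/ml for 24 h. TNF-α and IL-6 in supernatant measured by ELISA. Three independent experiments.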

U-937 [2] = assay: Anti-inflammatory activity in human U937 cells assessed as inhibition of LPS-induced TNFalpha production at 10 uM pre-incubated for 1 hr before LPS stimulation for 24 hrs by ELISA method; format: functional; how it was run: as §1
Salmonella typhi [3] = assay: Antimicrobial activity against Salmonella typhi at 1 mg/ml incubated for 20 to 30 mins followed by incubation for 24 hrs at 37 degC by agar plate method; format: functional, Salmonella enterica subsp. enterica serovar Typhi; conditions: for zone of inhibition at 1000 µg/mL: Salmonella enterica, read-out: DIZ; for diameter of the inhibition zone (DIZ): Salmonella enterica subsp. enterica serovar Typhi
How it was run: (§2)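 Agar well diffusion on nutrient agar. Plates swabbed with 60 µL inoculum, 8 mm wells loaded with 100 µL sample at 1.0 mg/mL, streptomycin standard and control in separate wells. Plates held 20–30 min at 4 °C for diffusion, then 24 h at 37 °C. Zone diameter read in mm; triplicate.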

Salmonella paratyphi [4] = assay: Antimicrobial activity against Salmonella paratyphi at 1 mg/ml incubated for 20 to 30 mins followed by incubation for 24 hrs at 37 degC by agar plate method; format: functional, Salmonella enterica subsp. enterica serovar Paratyphi A; conditions: for zone of inhibition at 1000 µg/mL: Salmonella enterica, read-out: DIZ; for diameter of the inhibition zone (DIZ): Salmonella enterica subsp. enterica serovar Paratyphi A; how it was run: as §2
[5] = Anti-inflammatory activity using bovine serum albumin and egg albumin proteins incubated at 37 degC for 20 mins and then heated to 95 degC for 20 mins by UV-visible Spectrophotometry based protein denaturation method; format: functional
How it was run: (§3)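 Albumin (bovine serum or egg) at 1% in 50 mM sodium phosphate buffer pH 6.4. Mixture is 0.1 ml test sample (1 mg/ml) plus 0.2 ml albumin, made to 5 ml with buffer. Held 37 °C for 20 min, then 95 °C for 20 min. Cooled to room temperature, turbidity read at 660 nm. % inhibition = (Abs control − Abs sample)/Abs control × 100. Triplicate, averaged.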

[6] = Anti-inflammatory activity at 50 ug/ml using bovine serum albumin and egg albumin proteins incubated at 37 degC for 20 mins and then heated to 95 degC for 20 mins by UV-visible Spectrophotometry based protein denaturation method; format: functional; how it was run: as §3
[7] = Anti-inflammatory activity at 100 ug/ml using bovine serum albumin and egg albumin proteins incubated at 37 degC for 20 mins and then heated to 95 degC for 20 mins by UV-visible Spectrophotometry based protein denaturation method; format: functional; how it was run: as §3
Micrococcus luteus [8] = assay: Antimicrobial activity against Micrococcus luteus at 1 mg/ml incubated for 20 to 30 mins followed by incubation for 24 hrs at 37 degC by agar plate method; format: functional; conditions: for zone of inhibition at 1000 µg/mL: read-out: DIZ
How it was run: (§4)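 Agar well diffusion on nutrient agar. Plates swabbed with 60 µL inoculum; 8 mm wells loaded with 100 µL of compound at 1.0 mg/mL. Held 20–30 min at 4 °C for diffusion, then 24 h at 37 °C. Inhibition zone diameter read in mm. Triplicate.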

Micrococcus luteus [9] = assay: Antimicrobial activity against Micrococcus luteus incubated for 12 to 16 hrs followed by plating in nutrient agar by tube dilution method; format: functional
How it was run: (§5)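 Tube dilution, serial from 500 to 1.9 µg/mL, plus drug-free control tube. Each tube inoculated with 1 mL culture at OD 0.2, incubated 37 °C for 12–16 h. MIC is the lowest concentration with no growth by turbidity. MBC is found by plating each tube on nutrient agar: the lowest concentration at which all cells are killed.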

Salmonella paratyphi [10] = assay: Antimicrobial activity against Salmonella paratyphi incubated for 12 to 16 hrs by tube dilution method; format: functional; conditions: Salmonella enterica subsp. enterica serovar Paratyphi A
How it was run: (§6)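 Broth tube dilution, two-fold serial dilutions from 500 to 1.9 µg/mL plus a drug-free control tube. Each tube inoculated with 1 mL culture at OD 0.2 (~McFarland standard), 37 °C for 12-16 h. Turbidity compared with the control tube. MIC is the lowest concentration giving complete growth inhibition.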

Micrococcus luteus [11] = assay: Antimicrobial activity against Micrococcus luteus incubated for 12 to 16 hrs by tube dilution method; format: functional; how it was run: as §5
Salmonella paratyphi [12] = assay: Antimicrobial activity against Salmonella paratyphi incubated for 12 to 16 hrs followed by plating in nutrient agar by tube dilution method; format: functional; conditions: Salmonella enterica subsp. enterica serovar Paratyphi A
How it was run: (§7)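 After 12-16 h at 37 °C in tube dilution (500 to 1.9 µg/mL; 1 mL inoculum at OD 0.2), the culture from each tube was plated on nutrient agar. MBC is the concentration at which cells are completely killed.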

Salmonella typhi [13] = assay: Antimicrobial activity against Salmonella typhi incubated for 12 to 16 hrs followed by plating in nutrient agar by tube dilution method; format: functional; conditions: Salmonella enterica subsp. enterica serovar Typhi; how it was run: as §7
Salmonella typhi [14] = assay: Antimicrobial activity against Salmonella typhi incubated for 12 to 16 hrs by tube dilution method; format: functional; conditions: Salmonella enterica subsp. enterica serovar Typhi; how it was run: as §6
Staphylococcus aureus = assay: Antimicrobial activity against Staphylococcus aureus at 1 mg/ml incubated for 20 to 30 mins followed by incubation for 24 hrs at 37 degC by agar plate method; format: functional; how it was run: as §4

| Structure (SMILES) | inhibition at 10 µM (U-937 [1]) [%] | inhibition at 10 µM (U-937 [2]) [%] | zone of inhibition at 1000 µg/mL (Salmonella typhi [3]) [mm] | zone of inhibition at 1000 µg/mL (Salmonella paratyphi [4]) [mm] | IC50 [5] | inhibition [6] | inhibition [7] | zone of inhibition at 1000 µg/mL (Micrococcus luteus [8]) [mm] | MBC (Micrococcus luteus [9]) | diameter of the inhibition zone (DIZ) (Micrococcus luteus [8]) | MIC (Salmonella paratyphi [10]) | MIC (Micrococcus luteus [11]) | MBC (Salmonella paratyphi [12]) | diameter of the inhibition zone (DIZ) (Salmonella typhi [3]) | MBC (Salmonella typhi [13]) | MIC (Salmonella typhi [14]) | diameter of the inhibition zone (DIZ) (Staphylococcus aureus) | diameter of the inhibition zone (DIZ) (Salmonella paratyphi [4]) |
| --- | --- | --- | --- | --- | --- | --- | --- | --- | --- | --- | --- | --- | --- | --- | --- | --- | --- | --- |
| OCc1cn(-c2ccccc2)nc1-c1ccc(Cl)cc1Cl | 18.3 | 4.92 | 13.5 | 11.5 | 62.37 µg/mL (≈ 195 µM) | 60.3% | 80.2% | – | – | – | – | – | – | – | – | – | – | – |
| Cc1ccc(-c2nn(-c3ccccc3)cc2CO)cc1 | 20.9 | 0.74 | 19 | 14 | 61.05 µg/mL (≈ 231 µM) | 60.3% | 81.9% | 16.5 | – | – | – | – | – | – | – | – | – | – |
| Cc1ccc(-n2cc(CO)c(-c3ccccc3)n2)cc1 | 23.8 | – | 17 | 12.5 | 73.42 µg/mL (≈ 278 µM) | 40.5% | 68.1% | – | – | – | – | – | – | – | – | – | – | – |
| Cc1ccc(-n2cc(CO)c(-c3ccccc3)n2)cc1C | 46.4 | 8.35 | 14.5 | 12 | 59.79 µg/mL (≈ 215 µM) | 66.4% | 83.6% | – | – | – | – | – | – | – | – | – | – | – |
| Cc1ccc(-c2nn(-c3ccccc3)cc2Cn2cc(CO)nn2)cc1 | 42 | 14.8 | 15 | 14 | 128.89 µg/mL (≈ 373 µM) | 21.6% | 38.8% | – | – | – | – | – | – | – | – | – | – | – |
| OCc1cn(-c2ccccc2)nc1-c1ccc(Cl)cc1 | 24.1 | 3.32 | – | 12 | 59.79 µg/mL (≈ 210 µM) | 67.2% | 83.6% | – | – | – | – | – | – | – | – | – | – | – |
| OCc1cn(Cc2cn(-c3ccccc3)nc2-c2ccc(Cl)cc2Cl)nn1 | 39.6 | 9.9 | 14 | 17 | 65.17 µg/mL (≈ 163 µM) | 50.9% | 76.7% | – | – | – | – | – | – | – | – | – | – | – |
| OCc1cn(Cc2cn(-c3ccc(Cl)cc3)nc2-c2ccccc2)nn1 | 38.8 | 12.7 | 19.5 | 16.5 | 63.74 µg/mL (≈ 174 µM) | 55.2% | 78.5% | 11.5 | – | – | – | – | – | – | – | – | – | – |
| CCOC(=O)c1nnn(Cc2cn(-c3ccccc3)nc2-c2ccc(Cl)cc2)c1C(=O)OCC | – | – | – | – | Not Active | inactive | inactive | – | inactive | inactive | inactive | inactive | inactive | inactive | inactive | inactive | inactive | inactive |
| Fc1ccc(-c2cn(Cc3cn(-c4ccccc4)nc3-c3ccccc3)nn2)cc1 | – | – | – | – | Not Active | inactive | inactive | – | inactive | inactive | inactive | inactive | inactive | inactive | inactive | inactive | inactive | inactive |
| COC(=O)c1nnn(Cc2cn(-c3ccccc3)nc2-c2ccc(Cl)cc2)c1C(=O)OC | – | – | – | – | Not Active | inactive | inactive | – | inactive | inactive | inactive | inactive | inactive | inactive | inactive | inactive | inactive | inactive |
| Clc1ccc(-c2nn(-c3ccccc3)cc2Cn2cc(-c3ccccc3)nn2)cc1 | – | – | – | – | Not Active | inactive | inactive | – | inactive | inactive | inactive | inactive | inactive | inactive | inactive | inactive | inactive | inactive |
| COc1ccc(-c2nn(-c3ccccc3)cc2Cn2cc(-c3ccccc3)nn2)cc1 | – | – | – | – | Not Active | inactive | inactive | – | inactive | inactive | inactive | inactive | inactive | inactive | inactive | inactive | inactive | inactive |
| Cc1ccc(-c2nn(-c3ccccc3)cc2CN=[N+]=[N-])cc1 | – | – | – | – | Not Active | inactive | inactive | – | inactive | inactive | inactive | inactive | inactive | inactive | inactive | inactive | inactive | inactive |
| OCc1cn(-c2ccccc2)nc1-c1ccccc1 | 19.6 | 1.44 | 11.5 | 14 | 56.86 µg/mL (≈ 227 µM) | 75.9% | 87.9% | – | – | – | – | – | – | – | – | – | – | – |
| CCOC(=O)c1nnn(Cc2cn(-c3ccc(Cl)cc3)nc2-c2ccccc2)c1C(=O)OCC | – | – | – | – | Not Active | inactive | inactive | – | inactive | inactive | inactive | inactive | inactive | inactive | inactive | inactive | inactive | inactive |
| Cc1ccc(-n2cc(CN=[N+]=[N-])c(-c3ccccc3)n2)cc1 | – | – | – | – | Not Active | inactive | inactive | – | inactive | inactive | inactive | inactive | inactive | inactive | inactive | inactive | inactive | inactive |
| Cc1ccc(-n2cc(Cn3cc(-c4ccccc4)nn3)c(-c3ccccc3)n2)cc1 | – | – | – | – | Not Active | inactive | inactive | – | inactive | inactive | inactive | inactive | inactive | inactive | inactive | inactive | inactive | inactive |

Reference: ChEMBL document CHEMBL4177578, “Synthesis, pharmacological activities and molecular docking studies of pyrazolyltriazoles as anti-bacterial and anti-inflammatory agents” (Bioorg Med Chem, 2017)
